Published values gathered from unrelated publications.
Target: Receptor tyrosine-protein kinase erbB-4 (ERBB4, Homo sapiens, UniProt Q15303)

Structure (SMILES) | effect on | mode | method | tested at | quantity | value
N#CC1(c2ccccn2)CCN(Cc2cc(C(=O)O)c(=O)n3ccccc23)CC1 | cell-free assay | – | competition with immobilised ligand | 1 µM | remaining binding | 72%
Nc1ncc(-c2nc(N3CCOCC3)nc(N3CCOCC3)n2)c(C(F)F)n1 | binding | – | competition with immobilised ligand | 10 µM | remaining binding | 60%
Cc1nn(C)cc1-c1nc2c(N3CCN(Cc4ccc(Cl)cc4)CC3)c(Cl)cnc2[nH]1 | binding | – | competition with immobilised ligand | 1 µM | remaining binding | 100%
Cn1cc(-c2cccc(N3CCc4c(sc5c4CC(C)(C)C5)C3=O)c2CO)cc(Nc2ccncn2)c1=O | enzyme activity | inhibitor | – | 1 µM | inhibition | 0%
C#Cc1n[nH]c2c(-c3cn([C@@H](C)c4ccccc4)c(=O)[nH]c3=O)cc(F)cc12 | enzyme activity | inhibitor | – | 0.1 µM | inhibition | -16.5%
Cn1cc(-c2cc(F)cc(N3CCn4c(cc5c4CCCC5)C3=O)c2CO)cc(Nc2ccc(N3CCN(C4COC4)CC3)cn2)c1=O | enzyme activity | inhibitor | – | 0.1 µM | inhibition | 8%
COc1ncccc1-c1cnn2ccc(N3CCN(C(=O)OC(C)C)CC3)nc12 | binding | – | competition with immobilised ligand | 1 µM | remaining binding | 100%
O=c1[nH]c2ccccc2n1C1CCN(Cc2ccc(-c3[nH]c4cc5ncnc5cc4nc3-c3ccccc3)cc2)CC1 | cell-free assay | – | – | 0.5 µM | remaining signal | 105%
COc1cc(Nc2ncc(F)c(Nc3ccc4c(n3)NC(=O)C(C)(C)O4)n2)cc(OC)c1OC | binding | – | competition with immobilised ligand | 10 µM | inhibition | 89%
Cn1cncc1[C@@](O)(COc1ccc(C#N)cc1-c1ccc(OC(F)(F)F)cc1)c1ccc(C#N)cc1 | cell-free assay | – | competition with immobilised ligand | 1 µM | remaining binding | 100%
CC(C)(C)c1cc(C=C(C#N)C#N)cc(Br)c1O | enzyme activity | inhibitor | – | 0.5 µM | remaining activity | 94%
C#Cc1n[nH]c2c(-c3cn([C@@H](C)c4ccccn4)c(=O)[nH]c3=O)cc(F)cc12 | enzyme activity | inhibitor | – | 0.1 µM | inhibition | -15.6%
